Experimental data: ChEMBL document CHEMBL3414471 (J Med Chem, 2015)
pEC50, pIC50: −log10 of the molar value. The source made the active and inactive calls. The calls are words filed in the database; no cut-off is given here.

Tests used:
[1] = molecular target: T1, 5-hydroxytryptamine receptor 2C (Homo sapiens, UniProt P28335); experiment: Agonist activity at human 5-HT2C receptor expressed in HEK293 cells assessed as calcium flux by FLIPR assay; assay type: functional, cell-based
T1 sequence (P28335 whole entry): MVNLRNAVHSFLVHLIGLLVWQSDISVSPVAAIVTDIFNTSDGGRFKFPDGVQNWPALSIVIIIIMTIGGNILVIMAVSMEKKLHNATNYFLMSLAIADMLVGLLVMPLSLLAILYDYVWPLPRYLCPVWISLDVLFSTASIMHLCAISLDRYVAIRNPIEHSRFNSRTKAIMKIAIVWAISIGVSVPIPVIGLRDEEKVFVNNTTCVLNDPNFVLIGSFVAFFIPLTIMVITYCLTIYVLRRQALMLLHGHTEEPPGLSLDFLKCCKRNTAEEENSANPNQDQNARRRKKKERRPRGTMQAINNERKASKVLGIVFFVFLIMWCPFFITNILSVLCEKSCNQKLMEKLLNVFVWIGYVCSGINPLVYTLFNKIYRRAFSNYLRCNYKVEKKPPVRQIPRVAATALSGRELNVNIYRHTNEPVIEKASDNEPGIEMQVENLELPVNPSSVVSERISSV

[2] = molecular target: T2, 5-hydroxytryptamine receptor 2B (Homo sapiens, UniProt P41595); experiment: Agonist activity at human 5-HT2B receptor expressed in HEK293 cells assessed as calcium flux by FLIPR assay relative to 5-HT; assay type: functional, cell-based
T2 sequence (P41595 whole entry): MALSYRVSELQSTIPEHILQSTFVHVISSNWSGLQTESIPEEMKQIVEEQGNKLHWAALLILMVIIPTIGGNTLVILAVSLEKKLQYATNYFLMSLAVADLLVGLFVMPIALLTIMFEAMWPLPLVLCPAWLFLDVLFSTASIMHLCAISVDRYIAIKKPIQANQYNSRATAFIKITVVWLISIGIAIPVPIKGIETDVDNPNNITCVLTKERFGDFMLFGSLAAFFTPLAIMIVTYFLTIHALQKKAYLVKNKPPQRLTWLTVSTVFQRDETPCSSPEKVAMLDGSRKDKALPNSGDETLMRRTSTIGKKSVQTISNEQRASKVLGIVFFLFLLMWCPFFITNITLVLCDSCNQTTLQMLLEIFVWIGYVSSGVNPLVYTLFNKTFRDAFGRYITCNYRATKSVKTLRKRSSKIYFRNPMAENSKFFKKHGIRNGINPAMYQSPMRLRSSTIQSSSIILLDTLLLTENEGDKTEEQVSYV
Outline: (§1)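 Flp-In-293 cells stably expressing human 5-HT2A, 5-HT2B or 5-HT2C-INI; grown 24–48 h in DMEM/10% dialyzed FBS, plated on poly-L-Lys at 12000 cells/well in 1% dialyzed FBS for 24 h. Loaded 1 h at 37 °C with calcium dye in HBSS, 20 mM Hepes pH 7.40, 2.5 mM probenecid.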

[3] = molecular target: 5-hydroxytryptamine receptor 2A (Homo sapiens, UniProt P28223); experiment: Agonist activity at human 5-HT2A receptor expressed in HEK293 cells assessed as calcium flux at 10 uM by FLIPR assay; assay type: functional, cell-based
Sequence of 5-hydroxytryptamine receptor 2A (P28223 whole entry): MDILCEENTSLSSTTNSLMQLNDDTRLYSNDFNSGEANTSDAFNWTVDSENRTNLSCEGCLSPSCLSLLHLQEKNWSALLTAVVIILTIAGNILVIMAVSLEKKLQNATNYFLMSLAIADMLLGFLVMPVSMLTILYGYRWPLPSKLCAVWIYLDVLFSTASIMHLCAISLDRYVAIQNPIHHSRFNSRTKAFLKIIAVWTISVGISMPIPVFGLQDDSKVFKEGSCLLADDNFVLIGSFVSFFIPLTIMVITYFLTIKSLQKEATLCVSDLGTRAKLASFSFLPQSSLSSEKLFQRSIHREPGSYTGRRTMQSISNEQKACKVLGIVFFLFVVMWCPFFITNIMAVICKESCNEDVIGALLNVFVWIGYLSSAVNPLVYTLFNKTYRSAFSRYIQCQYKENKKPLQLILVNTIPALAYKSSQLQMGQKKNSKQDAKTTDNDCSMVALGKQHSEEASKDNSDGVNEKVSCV
Outline: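 Flp-In-293 cells stably expressing human 5-HT2A, 5-HT2B or 5-HT2C-INI, grown in DMEM with 10% dialyzed FBS, then plated for 24 h in 1% dialyzed FBS. Cells were loaded 1 h at 37 °C with calcium dye in Hepes-buffered HBSS, pH 7.40, containing 2.5 mM probenecid. FLIPR read 10 s baseline, then 120 s after drug addition.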

[4] = species on record: Homo sapiens; experiment: Selectivity ratio of EC50 for human 5-HT2B receptor to EC50 for human 5HT2C receptor
[5] = molecular target: T3, 5-hydroxytryptamine receptor 2C (Homo sapiens) (UniProt P28335); experiment: Agonist activity at human 5-HT2C receptor expressed in HEK293 cells assessed as calcium flux by FLIPR assay relative to 5-HT; assay type: functional, cell-based; outline: as §1
T3 sequence (whole entry): T1 sequence (P28335 whole entry)

[6] = molecular target: T2, 5-hydroxytryptamine receptor 2B; experiment: Agonist activity at human 5-HT2B receptor expressed in HEK293 cells assessed as calcium flux by FLIPR assay; assay type: functional, cell-based
[7] = tested on: Nucleic Acid; experiment: Ratio of drug uptake from brain to plasma in CD1 mouse at 10 mg/kg, ip after 2 hrs; assay type: ADME, organism-based; design: dose 10 mg/kg, route intraperitoneal
[8] = tested on: Salmonella typhimurium; experiment: Mutagenic activity in Salmonella typhimurium TA100 at 10 to 100 uM by ames test; assay type: toxicity, organism-based; details: salmonella enterica subsp. enterica serovar typhimurium
Outline: (§2)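 Ames fluctuation test in Salmonella strains TA98, TA100, TA1535 and TA1537, with and without S9, at 10, 50 and 100 µM; scored negative or positive.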

[9] = tested on: Salmonella typhimurium; experiment: Mutagenic activity in Salmonella typhimurium TA1537 at 10 to 100 uM by ames test; assay type: toxicity, organism-based; details: salmonella enterica subsp. enterica serovar typhimurium; outline: as §2
[10] = Permeability from basolateral to apical side in human Caco2 cells at pH 7.4; assay type: ADME, cell-based; details: caco-2, pH 7.4
Outline: (§3)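 Caco-2 monolayer permeability measured A–B and B–A in pH 7.4 buffer, reported as ×10−6 cm/s; A–B/B–A ratio derived from these.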

[11] = Drug uptake in CD1 mouse brain at 10 mg/kg, ip after 0.5 hrs; assay type: ADME, organism-based; design: dose 10 mg/kg, route intraperitoneal; details: read-out: Drug uptake
Outline: (§4)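 CD1 mice received a single 10 mg/kg ip dose formulated in pure water. Brain (ng/g) and plasma (ng/mL) levels were measured at 0.5 and 2 h. Brain/plasma ratio assumed a brain tissue density of 1 g/mL.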

[12] = tested on: Salmonella typhimurium; experiment: Mutagenic activity in Salmonella typhimurium TA1537 at 10 to 100 uM by ames test in presence of S9 mixture; assay type: toxicity, organism-based; details: salmonella enterica subsp. enterica serovar typhimurium; outline: as §2
[13] = tested on: Liver microsome; experiment: Metabolic stability in human liver microsomes; assay type: ADME
Outline: (§5)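 Incubation with human or CD-1 mouse liver microsomes for 1 h; stability expressed as % parent compound remaining.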

[14] = Permeability from apical to basolateral side in human Caco2 cells at pH 7.4; assay type: ADME, cell-based; details: caco-2, pH 7.4; outline: as §3
[15] = tested on: Salmonella typhimurium; experiment: Mutagenic activity in Salmonella typhimurium TA98 at 10 to 100 uM by ames test; assay type: toxicity, organism-based; details: salmonella enterica subsp. enterica serovar typhimurium; outline: as §2
[16] = Plasma protein binding in human at 10 uM; assay type: ADME, cell-free
Outline: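 Human plasma protein binding determined at 10 µM compound, expressed as % bound.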

[17] = tested on: Nucleic Acid; experiment: Ratio of drug uptake from brain to plasma in CD1 mouse at 10 mg/kg, ip after 0.5 hrs; assay type: ADME, organism-based; design: dose 10 mg/kg, route intraperitoneal
[18] = tested on: Salmonella typhimurium; experiment: Mutagenic activity in Salmonella typhimurium TA98 at 10 to 100 uM by ames test in presence of S9 mixture; assay type: toxicity, organism-based; details: salmonella enterica subsp. enterica serovar typhimurium; outline: as §2
[19] = tested on: Liver; experiment: Metabolic stability in mouse liver microsomes; assay type: ADME; outline: as §5
[20] = Plasma concentration in CD1 mouse at 10 mg/kg, ip after 2 hrs; assay type: ADME, organism-based; design: dose 10 mg/kg, route intraperitoneal; outline: as §4
[21] = molecular target: T4, CYP2B6 (Homo sapiens, UniProt P20813); experiment: Inhibition of human CYP2B6 using bupropion as substrate at 10 uM; assay type: ADME; details: probe bupropion
T4 sequence (P20813 whole entry): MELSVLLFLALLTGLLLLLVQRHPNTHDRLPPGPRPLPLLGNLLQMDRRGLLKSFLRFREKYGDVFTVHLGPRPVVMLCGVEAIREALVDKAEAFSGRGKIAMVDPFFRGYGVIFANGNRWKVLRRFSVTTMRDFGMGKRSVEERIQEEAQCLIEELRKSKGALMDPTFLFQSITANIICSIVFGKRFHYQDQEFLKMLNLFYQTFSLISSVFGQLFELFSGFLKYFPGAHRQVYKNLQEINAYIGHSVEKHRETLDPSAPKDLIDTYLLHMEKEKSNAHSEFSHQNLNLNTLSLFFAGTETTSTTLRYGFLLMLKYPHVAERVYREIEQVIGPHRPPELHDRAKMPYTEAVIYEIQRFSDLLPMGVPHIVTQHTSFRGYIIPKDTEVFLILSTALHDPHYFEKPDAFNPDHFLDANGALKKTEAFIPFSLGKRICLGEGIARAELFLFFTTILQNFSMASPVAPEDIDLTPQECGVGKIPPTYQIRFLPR

[22] = tested on: Salmonella typhimurium; experiment: Mutagenic activity in Salmonella typhimurium TA100 at 10 to 100 uM by ames test in presence of S9 mixture; assay type: toxicity, organism-based; details: salmonella enterica subsp. enterica serovar typhimurium; outline: as §2
[23] = Drug uptake in CD1 mouse brain at 10 mg/kg, ip after 2 hrs; assay type: ADME, organism-based; design: dose 10 mg/kg, route intraperitoneal; details: read-out: Drug uptake; outline: as §4
[24] = molecular target: CYP2C9 (Homo sapiens, UniProt P11712); experiment: Inhibition of human CYP2C9 using diclofenac as substrate at 10 uM; assay type: ADME; details: probe diclofenac
Sequence of CYP2C9 (P11712 whole entry): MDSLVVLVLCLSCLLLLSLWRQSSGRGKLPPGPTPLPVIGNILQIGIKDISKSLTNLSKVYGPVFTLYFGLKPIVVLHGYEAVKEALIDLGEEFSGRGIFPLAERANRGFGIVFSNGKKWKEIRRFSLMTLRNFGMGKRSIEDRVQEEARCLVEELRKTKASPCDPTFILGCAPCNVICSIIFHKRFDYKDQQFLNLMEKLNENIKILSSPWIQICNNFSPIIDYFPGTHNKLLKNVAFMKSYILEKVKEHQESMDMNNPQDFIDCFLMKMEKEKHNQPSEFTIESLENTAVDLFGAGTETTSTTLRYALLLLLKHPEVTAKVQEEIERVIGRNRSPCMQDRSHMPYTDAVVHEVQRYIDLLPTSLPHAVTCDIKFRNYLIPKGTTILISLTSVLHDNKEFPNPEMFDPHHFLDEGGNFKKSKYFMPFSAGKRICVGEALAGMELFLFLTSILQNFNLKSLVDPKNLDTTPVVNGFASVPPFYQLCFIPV

[25] = Efflux ratio of permeability from apical to basolateral side over basolateral to apical side in human Caco2 cells at pH 7.4; assay type: ADME, cell-based; details: caco-2, pH 7.4
[26] = tested on: Salmonella typhimurium; experiment: Mutagenic activity in Salmonella typhimurium TA1535 at 10 to 100 uM by ames test in presence of S9 mixture; assay type: toxicity, organism-based; details: salmonella enterica subsp. enterica serovar typhimurium; outline: as §2
[27] = molecular target: Voltage-gated inwardly rectifying potassium channel KCNH2 (Homo sapiens, UniProt Q12809); experiment: Inhibition of human ERG channel expressed in CHO cells by patch clamp method; assay type: cell-based
Sequence of Voltage-gated inwardly rectifying potassium channel KCNH2 (Q12809 whole entry): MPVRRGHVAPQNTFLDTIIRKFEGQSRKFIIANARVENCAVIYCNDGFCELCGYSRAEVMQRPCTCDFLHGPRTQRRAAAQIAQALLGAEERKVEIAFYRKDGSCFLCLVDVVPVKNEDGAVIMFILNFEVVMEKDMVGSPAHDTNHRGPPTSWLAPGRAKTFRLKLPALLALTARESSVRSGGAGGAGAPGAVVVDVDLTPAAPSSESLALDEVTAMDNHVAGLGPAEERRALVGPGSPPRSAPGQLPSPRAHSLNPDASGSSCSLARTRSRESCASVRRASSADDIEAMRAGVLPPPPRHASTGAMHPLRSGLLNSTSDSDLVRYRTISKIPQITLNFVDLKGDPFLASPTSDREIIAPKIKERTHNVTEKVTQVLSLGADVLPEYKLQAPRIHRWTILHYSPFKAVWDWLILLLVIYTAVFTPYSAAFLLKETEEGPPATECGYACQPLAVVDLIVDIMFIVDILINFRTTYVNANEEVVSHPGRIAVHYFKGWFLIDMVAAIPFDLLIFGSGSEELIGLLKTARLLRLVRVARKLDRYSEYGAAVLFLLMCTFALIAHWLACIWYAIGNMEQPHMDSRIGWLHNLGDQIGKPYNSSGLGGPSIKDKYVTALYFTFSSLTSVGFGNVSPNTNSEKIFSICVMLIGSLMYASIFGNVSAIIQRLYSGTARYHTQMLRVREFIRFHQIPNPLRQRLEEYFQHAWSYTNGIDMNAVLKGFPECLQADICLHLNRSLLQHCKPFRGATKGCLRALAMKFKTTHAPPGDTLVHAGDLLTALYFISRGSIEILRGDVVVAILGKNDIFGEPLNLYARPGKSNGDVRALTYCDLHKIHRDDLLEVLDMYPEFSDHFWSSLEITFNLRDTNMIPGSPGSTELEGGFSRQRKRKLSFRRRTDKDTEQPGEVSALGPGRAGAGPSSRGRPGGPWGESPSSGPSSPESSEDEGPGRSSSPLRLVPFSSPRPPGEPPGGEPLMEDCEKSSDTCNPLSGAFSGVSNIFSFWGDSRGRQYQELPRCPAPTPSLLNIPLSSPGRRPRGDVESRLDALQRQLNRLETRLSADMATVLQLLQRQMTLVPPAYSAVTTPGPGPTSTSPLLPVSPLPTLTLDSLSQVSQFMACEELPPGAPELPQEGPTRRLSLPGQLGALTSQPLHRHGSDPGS

[28] = tested on: Mus musculus; experiment: Antipsychotic activity in C57BL/6J mouse assessed as reduction of amphetamine-induced locomotor activity administered ip 15 mins prior to amphetamine challenge measured for 105 mins by open field test relative to vehicle-treated control; assay type: functional, organism-based
[29] = tested on: Salmonella typhimurium; experiment: Mutagenic activity in Salmonella typhimurium TA1535 at 10 to 100 uM by ames test; assay type: toxicity, organism-based; details: salmonella enterica subsp. enterica serovar typhimurium; outline: as §2
[30] = molecular target: CYP2C19 (Homo sapiens, UniProt P33261); experiment: Inhibition of human CYP2C19 using omeprazole as substrate at 10 uM; assay type: ADME; details: probe omeprazole
Sequence of CYP2C19 (P33261 whole entry): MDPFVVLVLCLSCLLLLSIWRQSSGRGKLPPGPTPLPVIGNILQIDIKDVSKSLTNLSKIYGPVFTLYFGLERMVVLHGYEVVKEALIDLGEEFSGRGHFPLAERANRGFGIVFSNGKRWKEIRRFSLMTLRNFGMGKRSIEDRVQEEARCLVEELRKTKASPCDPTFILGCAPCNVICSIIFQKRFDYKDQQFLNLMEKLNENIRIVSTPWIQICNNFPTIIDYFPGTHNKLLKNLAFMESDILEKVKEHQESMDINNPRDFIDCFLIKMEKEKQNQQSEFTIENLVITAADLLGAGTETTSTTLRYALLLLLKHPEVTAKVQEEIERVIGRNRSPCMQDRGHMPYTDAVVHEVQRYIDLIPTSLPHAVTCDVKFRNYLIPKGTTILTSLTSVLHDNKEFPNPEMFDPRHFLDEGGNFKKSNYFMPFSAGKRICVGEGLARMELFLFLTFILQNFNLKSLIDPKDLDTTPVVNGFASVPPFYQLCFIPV

[31] = Plasma concentration in CD1 mouse at 10 mg/kg, ip after 0.5 hrs; assay type: ADME, organism-based; design: dose 10 mg/kg, route intraperitoneal; outline: as §4
[32] = molecular target: CYP2D6 (Homo sapiens, UniProt P10635); experiment: Inhibition of human CYP2D6 using dextromethorphan as substrate at 10 uM; assay type: ADME; details: probe dextromethorphan
Sequence of CYP2D6 (P10635 whole entry): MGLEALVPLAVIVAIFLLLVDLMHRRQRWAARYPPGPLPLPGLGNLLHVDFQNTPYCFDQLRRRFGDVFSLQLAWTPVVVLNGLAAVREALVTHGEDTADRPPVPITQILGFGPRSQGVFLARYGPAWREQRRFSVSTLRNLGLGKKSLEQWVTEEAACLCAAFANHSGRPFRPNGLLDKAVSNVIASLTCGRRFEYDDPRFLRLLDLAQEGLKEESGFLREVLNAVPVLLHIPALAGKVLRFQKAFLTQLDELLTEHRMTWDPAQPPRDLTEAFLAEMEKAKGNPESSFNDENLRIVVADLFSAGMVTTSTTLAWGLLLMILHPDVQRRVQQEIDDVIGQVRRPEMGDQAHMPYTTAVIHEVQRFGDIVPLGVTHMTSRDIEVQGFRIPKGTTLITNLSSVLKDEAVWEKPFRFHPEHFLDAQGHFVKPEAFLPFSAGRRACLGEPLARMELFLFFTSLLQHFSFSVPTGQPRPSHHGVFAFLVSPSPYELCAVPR

[33] = molecular target: CYP3A (Homo sapiens, UniProt P08684+P20815+P24462+Q9HB55); experiment: Inhibition of human CYP3A using midazolam as substrate at 10 uM; assay type: ADME; details: probe midazolam
Outline: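 Human liver microsomes, test compound at 10 µM, midazolam as CYP3A substrate; percent inhibition reported; run by a contract lab.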

Structure (SMILES): CCCOc1ccc(Cl)cc1[C@H]1C[C@@H]1CN
- pEC50 [1]: 6.99
- Emax [2]: 25%
- Activity [3]: inactive
- Ratio EC50 [4]: 33
- Emax [5]: 72%
- pEC50 [6]: 5.46

Structure (SMILES): C=C(F)COc1ccc(Cl)cc1[C@H]1C[C@@H]1CN.Cl
- BPR [7]: 16.2
- Activity [8]: Non-toxic
- Activity [9]: Non-toxic
- permeability [10]: 10.8 ×10⁻⁶ cm/s
- concentration at 0.5 h [11]: 17500 ng/g
- Activity [12]: Non-toxic
- pEC50 [1]: 6.88
- Stability [13]: 80%
- permeability [14]: 38.3 ×10⁻⁶ cm/s
- Activity [15]: Non-toxic
- PPB [16]: 68%
- BPR [17]: 12.1
- Activity [18]: Non-toxic
- Emax [2]: 27%
- Stability [19]: 62%
- concentration at 2 h [20]: 903 ng/mL
- inhibition at 10 µM [21]: 77%
- Activity [22]: Non-toxic
- Activity [3]: inactive
- concentration at 2 h [23]: 14700 ng/g
- inhibition at 10 µM [24]: 51%
- Ratio [25]: 3.5
- Activity [26]: Non-toxic
- pIC50 [27]: 5.40
- Activity [28]: Dose-dependent effect
- Activity [29]: Non-toxic
- inhibition at 10 µM [30]: 33%
- Emax [5]: 81%
- pEC50 [6]: 5.77
- concentration at 0.5 h [31]: 1440 ng/mL
- inhibition at 10 µM [32]: 80%
- inhibition at 10 µM [33]: 27%
